Data as given in ChEMBL document CHEMBL4706700, “Oxa-adamantyl cannabinoids” (Bioorg Med Chem Lett, 2021).
pEC50, pKi: −log10 of the molar value. The source made the active and inactive calls. The rule behind the calls is not given here.

Columns and labels:
[1] = target: Cannabinoid receptor 1 (Rattus norvegicus) (UniProt P20272); test: Agonist activity at rat CB1 receptor expressed in HEK293 cells assessed as inhibition of forskolin-stimulated cAMP level stimulated for 30 mins followed by Eu-cAMP tracer addition and measured after 60 mins; assay type: functional, cell-based; details: filed as agonist, time 90.0 min
Method in brief: (§1)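 cAMP accumulation stimulated by forskolin, in HEK293 cells expressing rCB1 or hCB2. Forskolin-stimulated level set to 100%. EC50 obtained by nonlinear regression. […] Values are the average of two independent experiments, each run in triplicate.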

Cannabinoid receptor 1 [2] = target: T1, Cannabinoid receptor 1 (Rattus norvegicus, UniProt P20272); test: Agonist activity at rat […] CB1 receptor assessed as decrease in forskolin-stimulated cAMP level stimulated for 30 mins followed by Eu-cAMP tracer addition and measured after 60 mins; assay type: functional
Cannabinoid receptor 1 [3] = target: T1, Cannabinoid receptor 1; test: Displacement of [3H]CP55940 from rat brain CB1 receptor by scintillation counting method; assay type: tissue-based
Method in brief: (§2)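 Competition binding with [3H]CP-55,940. Receptor source is rat brain membranes (CB1) or membranes from HEK293 cells expressing mouse or human CB2. Ki from competition curves by nonlinear regression. Ki is the mean of three independent experiments, each in triplicate.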

Cannabinoid receptor 2 [4] = target: T2, Cannabinoid receptor 2 (Homo sapiens, UniProt P34972); test: Displacement of [3H]CP55940 from human CB2 receptor expressed in HEK293 cell membrane by scintillation counting method; assay type: cell membranes
Method in brief: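 Receptor source is rat brain membranes (CB1) or membranes from HEK293 cells expressing mouse or human CB2. Ki from competition curves by nonlinear regression. Ki is the mean of three independent experiments, each in triplicate.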

Cannabinoid receptor 2 [5] = target: Cannabinoid receptor 2 (Mus musculus, UniProt P47936); test: Displacement of [3H]CP55940 from mouse CB2 receptor expressed in HEK293 cell membrane by scintillation counting method; assay type: cell membranes; method in brief: as §2
[6] = target: Cannabinoid receptor 1 (Rattus norvegicus) (UniProt P20272); test: Agonist activity at rat CB1 receptor expressed in HEK293 cells assessed as inhibition of forskolin-stimulated cAMP level stimulated for 30 mins followed by Eu-cAMP tracer addition and measured after 60 mins relative to control; assay type: functional, cell-based; details: filed as agonist, time 90.0 min; method in brief: as §1
Cannabinoid receptor 2 [7] = target: T2, Cannabinoid receptor 2; test: Agonist activity at human CB2 receptor expressed in HEK293 cells assessed as decrease in forskolin-stimulated cAMP level up to 2.3 uM stimulated for 30 mins followed by Eu-cAMP tracer addition and measured after 60 mins; assay type: functional, cell-based; details: dose microM <=2.3, time 90.0 min; method in brief: as §1
[8] = Selectivity ratio of Ki for displacement of [3H]CP55940 from human CB2 receptor expressed in HEK293 cells to Ki for displacement of [3H]CP55940 from mouse CB2 receptor expressed in HEK293 cells; assay type: cell-based
Cannabinoid receptor 2 [9] = target: T2, Cannabinoid receptor 2; test: Irreversible binding affinity to human CB2 receptor expressed in HEK293 cells assessed as inhibition of [3H]CP55940 binding to receptor at 10 fold Ki by saturation curve assay relative to control; assay type: cell-based
Method in brief: (§3)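 Rat brain CB1 or HEK293 hCB2 membranes pretreated with the isothiocyanate ligand, then run in [3H]CP-55,940 saturation binding. Controls were processed in parallel without ligand. Percent covalent labeling = [Bmax(control) − Bmax(ligand)]/Bmax(control). At least two independent experiments in triplicate; mean ± SEM.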

[10] = target: Cannabinoid receptor 1 (Rattus norvegicus) (UniProt P20272); test: Irreversible binding affinity to rat brain CB1 receptor assessed as inhibition of [3H]CP55940 binding to receptor at 10 fold Ki by saturation curve assay relative to control; assay type: tissue-based; details: filed as agonist; method in brief: as §3

Sequence of Cannabinoid receptor 2 (Mus musculus, UniProt P47936) (P47936 whole entry): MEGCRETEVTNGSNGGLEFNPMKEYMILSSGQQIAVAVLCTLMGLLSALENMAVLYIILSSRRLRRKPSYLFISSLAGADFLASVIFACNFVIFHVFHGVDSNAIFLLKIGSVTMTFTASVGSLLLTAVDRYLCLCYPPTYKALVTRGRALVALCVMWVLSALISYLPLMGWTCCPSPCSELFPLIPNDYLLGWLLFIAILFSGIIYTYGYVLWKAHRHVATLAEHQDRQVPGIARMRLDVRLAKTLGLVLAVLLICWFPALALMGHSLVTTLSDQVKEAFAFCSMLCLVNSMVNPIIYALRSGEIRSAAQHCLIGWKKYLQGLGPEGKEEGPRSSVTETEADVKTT
T2 sequence (P34972 whole entry): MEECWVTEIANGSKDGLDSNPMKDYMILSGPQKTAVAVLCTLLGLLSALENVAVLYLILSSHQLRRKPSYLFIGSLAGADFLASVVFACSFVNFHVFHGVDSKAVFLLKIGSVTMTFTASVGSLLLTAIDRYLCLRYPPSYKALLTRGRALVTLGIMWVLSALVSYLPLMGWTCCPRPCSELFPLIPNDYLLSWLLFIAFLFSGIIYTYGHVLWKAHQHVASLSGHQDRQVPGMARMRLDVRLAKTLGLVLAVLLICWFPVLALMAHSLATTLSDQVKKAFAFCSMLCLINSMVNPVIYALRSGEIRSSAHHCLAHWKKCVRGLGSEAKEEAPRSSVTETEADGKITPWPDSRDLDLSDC
T1 sequence (P20272 whole entry): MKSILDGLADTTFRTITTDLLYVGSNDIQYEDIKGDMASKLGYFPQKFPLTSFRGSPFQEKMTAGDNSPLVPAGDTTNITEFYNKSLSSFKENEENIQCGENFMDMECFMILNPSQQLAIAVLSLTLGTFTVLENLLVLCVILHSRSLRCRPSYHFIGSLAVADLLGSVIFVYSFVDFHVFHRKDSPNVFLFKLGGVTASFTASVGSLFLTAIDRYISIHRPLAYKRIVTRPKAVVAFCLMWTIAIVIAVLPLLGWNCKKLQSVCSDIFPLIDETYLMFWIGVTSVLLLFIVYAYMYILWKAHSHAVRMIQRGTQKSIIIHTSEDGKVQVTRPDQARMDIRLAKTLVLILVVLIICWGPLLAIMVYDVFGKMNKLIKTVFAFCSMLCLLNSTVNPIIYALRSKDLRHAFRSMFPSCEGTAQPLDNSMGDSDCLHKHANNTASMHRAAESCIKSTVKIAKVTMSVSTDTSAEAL
Sequence of Cannabinoid receptor 1 (Rattus norvegicus) (P20272 whole entry): as above

**Q.** With `CC1(C)Oc2cc(C34CC5CC(CC(CN=[N+]=[N-])(C5)O3)C4)cc(O)c2[C@@H]2C[C@H](CO)CC[C@H]21` as the compound, how does the inhibition [1] read?
**A.** Its inhibition is “Dose-dependent effect”.

**Q.** What about the pEC50 (Cannabinoid receptor 1 [2]) of the same compound?
**A.** Its pEC50 is 9.05.

**Q.** And the pKi (Cannabinoid receptor 1 [3])?
**A.** The pKi was 8.70.

**Q.** What about the pKi (Cannabinoid receptor 2 [4]) of the same compound?
**A.** Its pKi is 8.66.

**Q.** And the pKi (Cannabinoid receptor 2 [5])?
**A.** Its pKi is 9.15.

**Q.** What about the Emax [6] of the same compound?
**A.** The Emax was 93%.

**Q.** What about the Activity (Cannabinoid receptor 2 [7]) of the same compound?
**A.** The Activity was “inactive”.

**Q.** For `CCCCCCC(C)(C)c1ccc([C@@H]2C[C@H](O)CC[C@H]2CCCO)c(O)c1`, which inhibition [1] is on record?
**A.** Its inhibition is “Dose-dependent effect”.

**Q.** What does the source list for `CC1(C)Oc2cc(C34CC5CC(CC(C#N)(C5)O3)C4)cc(O)c2[C@@H]2C[C@H](O)CC[C@H]21`?
**A.** pKi (Cannabinoid receptor 1 [3]): 7.58; Ratio Ki [8]: 20; pKi (Cannabinoid receptor 2 [4]): 7.50; pKi (Cannabinoid receptor 2 [5]): 8.80

**Q.** Which results are given for `CC1(C)Oc2cc(C34CC5CC(CC(C(N)=O)(C5)O3)C4)cc(O)c2[C@@H]2C[C@H](O)CC[C@H]21`?
**A.** pKi (Cannabinoid receptor 1 [3]): 7.54; pKi (Cannabinoid receptor 2 [4]): 6.43; pKi (Cannabinoid receptor 2 [5]): 6.06

**Q.** Which results are given for `CC1(C)Oc2cc(C34CC5CC(CC(CN=C=S)(C5)O3)C4)cc(O)c2[C@@H]2C[C@H](O)CC[C@H]21`?
**A.** inhibition [1]: Dose-dependent effect; pEC50 (Cannabinoid receptor 1 [2]): 9.10; pKi (Cannabinoid receptor 1 [3]): 8.32; Bmax (Cannabinoid receptor 2 [9]): 32%; pKi (Cannabinoid receptor 2 [4]): 8.44; pKi (Cannabinoid receptor 2 [5]): 8.02; Bmax [10]: 65%; Emax [6]: 88%; Activity (Cannabinoid receptor 2 [7]): inactive

**Q.** With `CC1(C)Oc2cc(C34CC5CC(CC(CN=C=S)(C5)O3)C4)cc(O)c2[C@@H]2C[C@H](CO)CC[C@H]21` as the compound, how does the inhibition [1] read?
**A.** Its inhibition is “Dose-dependent effect”.

**Q.** And the pEC50 (Cannabinoid receptor 1 [2])?
**A.** The pEC50 was 9.05.

**Q.** And the pKi (Cannabinoid receptor 1 [3])?
**A.** Its pKi is 8.08.

**Q.** And the pKi (Cannabinoid receptor 2 [4])?
**A.** The pKi was 8.33.

**Q.** What about the pKi (Cannabinoid receptor 2 [5]) of the same compound?
**A.** The pKi was 8.18.

**Q.** And the Emax [6]?
**A.** The Emax was 94%.

**Q.** And the Activity (Cannabinoid receptor 2 [7])?
**A.** The Activity was “inactive”.

**Q.** Which results are given for `CC1(C)Oc2cc(C34CC5CC(CC(CN=[N+]=[N-])(C5)O3)C4)cc(O)c2[C@@H]2C[C@H](O)CC[C@H]21`?
**A.** inhibition [1]: Dose-dependent effect; pEC50 (Cannabinoid receptor 1 [2]): 8.51; pKi (Cannabinoid receptor 1 [3]): 8.64; pKi (Cannabinoid receptor 2 [4]): 8.51; pKi (Cannabinoid receptor 2 [5]): 8.57; Emax [6]: 87%; Activity (Cannabinoid receptor 2 [7]): inactive

**Q.** With `CC1(C)Oc2cc(C34CC5CC(CC(C(N)=O)(C5)O3)C4)cc(O)c2[C@@H]2C[C@H](CO)CC[C@H]21` as the compound, how does the pKi (Cannabinoid receptor 1 [3]) read?
**A.** The pKi was 7.97.

**Q.** What about the pKi (Cannabinoid receptor 2 [4]) of the same compound?
**A.** The pKi was 7.04.

**Q.** And the pKi (Cannabinoid receptor 2 [5])?
**A.** The pKi was 7.46.
